Our source for the inhibition values is ChEMBL document CHEMBL1165965, “Synthesis and structure-activity relationships of 1,2,3,4-tetrahydropyrido[2,3-b]pyrazines as potent and selective inhibitors of the anaplastic lymphoma kinase” (Bioorg Med Chem, 2010).

Assay [1] addresses Tyrosine-protein kinase JAK1 (Homo sapiens) (UniProt P23458). Briefly: Inhibition of JAK1 JH2 pseudokinase domain at 1 uM. In outline: (§1)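 Single-concentration screen on the Ambit KINOMEscan platform, run against a panel of 250–400 kinases. Per-kinase inhibition was also summarized as S(90), the fraction of kinases inhibited by more than 90%.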
Assay [2] has as its target T1, Mitogen-activated protein kinase kinase kinase kinase 2 (Homo sapiens) (UniProt Q12851).
T1 sequence (whole entry): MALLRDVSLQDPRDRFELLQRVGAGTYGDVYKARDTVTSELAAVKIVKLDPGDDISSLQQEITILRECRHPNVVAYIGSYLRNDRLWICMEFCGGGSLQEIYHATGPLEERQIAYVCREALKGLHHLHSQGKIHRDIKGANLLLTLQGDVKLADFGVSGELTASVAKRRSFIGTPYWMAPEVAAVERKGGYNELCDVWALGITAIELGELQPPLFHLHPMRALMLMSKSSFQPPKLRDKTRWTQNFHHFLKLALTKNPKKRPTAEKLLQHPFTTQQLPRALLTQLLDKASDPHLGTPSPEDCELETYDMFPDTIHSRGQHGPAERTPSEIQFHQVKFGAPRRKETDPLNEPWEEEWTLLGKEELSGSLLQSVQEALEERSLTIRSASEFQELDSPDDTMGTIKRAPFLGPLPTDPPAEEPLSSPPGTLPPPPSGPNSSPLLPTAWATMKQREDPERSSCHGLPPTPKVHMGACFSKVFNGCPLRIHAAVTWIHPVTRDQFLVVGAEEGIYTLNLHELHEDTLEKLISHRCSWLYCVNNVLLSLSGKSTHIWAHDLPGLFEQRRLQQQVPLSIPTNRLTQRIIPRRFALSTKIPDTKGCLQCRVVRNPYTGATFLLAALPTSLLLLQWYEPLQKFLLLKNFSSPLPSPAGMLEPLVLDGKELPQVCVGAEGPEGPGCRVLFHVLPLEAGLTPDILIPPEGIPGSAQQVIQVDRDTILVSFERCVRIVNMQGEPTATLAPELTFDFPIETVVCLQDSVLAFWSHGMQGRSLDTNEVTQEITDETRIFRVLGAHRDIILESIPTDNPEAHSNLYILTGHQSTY
Description: Inhibition of MAP4K2 at 1 uM.

The target in assay [3] is Serine/threonine-protein kinase SIK2 (Homo sapiens) (UniProt Q9H0K1). Briefly: Inhibition of SIK2 at 1 uM.
The target in assay [4] is T2, Mitogen-activated protein kinase kinase kinase 7 (Homo sapiens) (UniProt O43318).
T2 sequence (whole entry): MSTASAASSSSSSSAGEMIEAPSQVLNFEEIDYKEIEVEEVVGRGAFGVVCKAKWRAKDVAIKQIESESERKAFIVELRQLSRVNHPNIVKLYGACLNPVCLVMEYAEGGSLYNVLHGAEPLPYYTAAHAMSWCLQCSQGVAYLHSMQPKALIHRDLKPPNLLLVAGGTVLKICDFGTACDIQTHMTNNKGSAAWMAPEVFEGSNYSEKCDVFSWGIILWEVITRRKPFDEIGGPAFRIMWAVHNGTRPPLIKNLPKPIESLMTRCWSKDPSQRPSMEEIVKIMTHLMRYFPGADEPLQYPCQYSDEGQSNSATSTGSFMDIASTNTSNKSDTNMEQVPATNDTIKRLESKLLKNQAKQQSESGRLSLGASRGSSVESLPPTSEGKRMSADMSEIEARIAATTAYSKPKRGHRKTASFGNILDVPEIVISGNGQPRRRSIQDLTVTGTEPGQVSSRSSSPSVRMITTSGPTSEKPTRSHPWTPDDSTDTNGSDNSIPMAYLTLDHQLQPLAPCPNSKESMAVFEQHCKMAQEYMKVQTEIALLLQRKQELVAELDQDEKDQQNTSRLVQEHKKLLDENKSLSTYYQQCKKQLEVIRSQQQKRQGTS
Briefly: Inhibition of TAK1 at 1 uM.

In assay [5] the target is T3, Bone morphogenetic protein receptor type-2 (Homo sapiens) (UniProt Q13873).
T3 sequence (whole entry): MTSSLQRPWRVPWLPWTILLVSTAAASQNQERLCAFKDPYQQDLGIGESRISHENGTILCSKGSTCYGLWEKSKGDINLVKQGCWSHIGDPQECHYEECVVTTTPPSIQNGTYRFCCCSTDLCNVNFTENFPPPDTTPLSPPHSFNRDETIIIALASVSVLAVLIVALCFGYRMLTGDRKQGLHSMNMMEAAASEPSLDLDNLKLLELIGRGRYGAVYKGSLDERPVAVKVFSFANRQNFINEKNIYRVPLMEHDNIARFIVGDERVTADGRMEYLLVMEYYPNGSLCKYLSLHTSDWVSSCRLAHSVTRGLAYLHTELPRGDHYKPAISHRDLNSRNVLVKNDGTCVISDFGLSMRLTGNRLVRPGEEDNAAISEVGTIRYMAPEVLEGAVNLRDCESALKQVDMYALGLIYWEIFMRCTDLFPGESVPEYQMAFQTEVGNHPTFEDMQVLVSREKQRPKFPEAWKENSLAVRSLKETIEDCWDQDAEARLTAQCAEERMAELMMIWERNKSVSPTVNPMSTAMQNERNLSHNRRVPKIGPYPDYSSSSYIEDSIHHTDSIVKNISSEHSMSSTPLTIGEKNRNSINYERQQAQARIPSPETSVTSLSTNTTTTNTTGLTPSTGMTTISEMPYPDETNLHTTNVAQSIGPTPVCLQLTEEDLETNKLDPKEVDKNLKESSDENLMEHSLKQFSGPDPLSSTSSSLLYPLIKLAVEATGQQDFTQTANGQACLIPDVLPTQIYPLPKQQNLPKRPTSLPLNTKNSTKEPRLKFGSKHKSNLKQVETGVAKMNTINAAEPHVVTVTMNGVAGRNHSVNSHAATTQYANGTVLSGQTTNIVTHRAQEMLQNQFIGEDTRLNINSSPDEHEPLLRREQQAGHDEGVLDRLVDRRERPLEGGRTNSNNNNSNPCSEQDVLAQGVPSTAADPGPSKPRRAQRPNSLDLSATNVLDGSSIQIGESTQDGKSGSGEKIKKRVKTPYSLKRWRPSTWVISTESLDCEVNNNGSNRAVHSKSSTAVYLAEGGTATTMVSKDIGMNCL
Description: Inhibition of BMPR2 at 1 uM.

In assay [6] the target is Serine/threonine-protein kinase B-raf (Homo sapiens) (UniProt P15056). Briefly: Inhibition of BRAF at 1 uM. In outline:
(§2)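 Ambit KINOMEscan screen at a single concentration across a 250–400 kinase panel, recorded as percent inhibition. Selectivity was expressed as S(90), the fraction of kinases inhibited >90%.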

The target in assay [7] is Cyclin-dependent kinase 5 (Homo sapiens) (UniProt Q00535). Description: Inhibition of CDK5 at 1 uM. A digest of the protocol:
as §2

For assay [8], the target named is Cyclin-dependent kinase-like 3 (Homo sapiens) (UniProt Q8IVW4). Description: Inhibition of CDKL3 at 1 uM.
For assay [9], the target named is Dual specificity protein kinase CLK1 (Homo sapiens) (UniProt P49759). Description: Inhibition of CLK1 at 1 uM. A digest of the protocol:
as §2

Assay [10] addresses Tyrosine-protein kinase HCK (Homo sapiens) (UniProt P08631). Description: Inhibition of HCK at 1 uM. A digest of the protocol:
as §1

Bounds are passed on as bounds.

Sequence of Serine/threonine-protein kinase SIK2 (Homo sapiens) (Q9H0K1 whole entry, looked up): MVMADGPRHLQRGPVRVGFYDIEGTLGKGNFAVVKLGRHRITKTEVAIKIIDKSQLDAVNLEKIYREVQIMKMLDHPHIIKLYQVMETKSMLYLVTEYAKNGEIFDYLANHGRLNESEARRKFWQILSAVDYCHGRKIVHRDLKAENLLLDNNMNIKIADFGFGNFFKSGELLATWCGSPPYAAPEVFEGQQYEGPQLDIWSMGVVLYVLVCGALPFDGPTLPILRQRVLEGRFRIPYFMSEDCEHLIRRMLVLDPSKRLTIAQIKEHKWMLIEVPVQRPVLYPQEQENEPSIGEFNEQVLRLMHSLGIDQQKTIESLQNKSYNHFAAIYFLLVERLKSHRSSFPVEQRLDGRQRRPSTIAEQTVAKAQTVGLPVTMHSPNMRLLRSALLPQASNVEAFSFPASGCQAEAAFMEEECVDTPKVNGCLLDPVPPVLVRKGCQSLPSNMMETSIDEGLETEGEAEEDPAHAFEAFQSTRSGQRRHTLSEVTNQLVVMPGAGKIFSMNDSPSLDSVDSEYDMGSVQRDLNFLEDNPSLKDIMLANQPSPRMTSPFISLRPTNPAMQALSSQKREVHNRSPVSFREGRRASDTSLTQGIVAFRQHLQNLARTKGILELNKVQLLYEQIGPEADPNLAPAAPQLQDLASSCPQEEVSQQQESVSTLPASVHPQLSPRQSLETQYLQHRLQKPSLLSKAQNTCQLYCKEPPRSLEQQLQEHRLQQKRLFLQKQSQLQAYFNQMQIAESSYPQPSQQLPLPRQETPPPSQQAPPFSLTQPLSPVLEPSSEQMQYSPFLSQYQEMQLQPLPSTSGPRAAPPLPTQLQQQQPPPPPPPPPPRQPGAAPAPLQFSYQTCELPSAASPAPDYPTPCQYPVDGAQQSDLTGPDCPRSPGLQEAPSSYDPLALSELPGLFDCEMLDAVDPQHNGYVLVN
Sequence of Tyrosine-protein kinase HCK (Homo sapiens) (P08631 2-526 limits assumed): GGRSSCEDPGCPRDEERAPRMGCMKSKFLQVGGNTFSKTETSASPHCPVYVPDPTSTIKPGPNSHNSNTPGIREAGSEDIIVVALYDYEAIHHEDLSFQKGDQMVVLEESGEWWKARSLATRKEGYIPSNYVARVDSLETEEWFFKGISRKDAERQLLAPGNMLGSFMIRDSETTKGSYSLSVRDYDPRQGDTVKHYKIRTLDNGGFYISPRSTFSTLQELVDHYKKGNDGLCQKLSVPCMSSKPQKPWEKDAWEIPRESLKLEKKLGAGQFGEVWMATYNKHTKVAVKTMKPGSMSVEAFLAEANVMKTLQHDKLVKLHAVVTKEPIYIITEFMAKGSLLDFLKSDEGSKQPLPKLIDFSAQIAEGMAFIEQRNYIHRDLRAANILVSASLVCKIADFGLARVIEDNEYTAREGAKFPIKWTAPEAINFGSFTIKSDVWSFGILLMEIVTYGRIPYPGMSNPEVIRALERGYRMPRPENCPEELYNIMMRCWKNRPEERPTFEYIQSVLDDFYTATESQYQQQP
Sequence of Cyclin-dependent kinase 5 (Homo sapiens) (Q00535 whole entry, looked up): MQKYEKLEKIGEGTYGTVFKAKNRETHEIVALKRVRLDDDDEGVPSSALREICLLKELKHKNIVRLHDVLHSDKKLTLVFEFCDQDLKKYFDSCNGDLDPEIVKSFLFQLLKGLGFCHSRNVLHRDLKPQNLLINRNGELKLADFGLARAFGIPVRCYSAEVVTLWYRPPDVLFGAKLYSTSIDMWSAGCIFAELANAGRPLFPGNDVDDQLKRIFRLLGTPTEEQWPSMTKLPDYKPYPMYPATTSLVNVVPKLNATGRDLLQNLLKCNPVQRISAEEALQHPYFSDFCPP
Sequence of Cyclin-dependent kinase-like 3 (Homo sapiens) (Q8IVW4 whole entry, looked up): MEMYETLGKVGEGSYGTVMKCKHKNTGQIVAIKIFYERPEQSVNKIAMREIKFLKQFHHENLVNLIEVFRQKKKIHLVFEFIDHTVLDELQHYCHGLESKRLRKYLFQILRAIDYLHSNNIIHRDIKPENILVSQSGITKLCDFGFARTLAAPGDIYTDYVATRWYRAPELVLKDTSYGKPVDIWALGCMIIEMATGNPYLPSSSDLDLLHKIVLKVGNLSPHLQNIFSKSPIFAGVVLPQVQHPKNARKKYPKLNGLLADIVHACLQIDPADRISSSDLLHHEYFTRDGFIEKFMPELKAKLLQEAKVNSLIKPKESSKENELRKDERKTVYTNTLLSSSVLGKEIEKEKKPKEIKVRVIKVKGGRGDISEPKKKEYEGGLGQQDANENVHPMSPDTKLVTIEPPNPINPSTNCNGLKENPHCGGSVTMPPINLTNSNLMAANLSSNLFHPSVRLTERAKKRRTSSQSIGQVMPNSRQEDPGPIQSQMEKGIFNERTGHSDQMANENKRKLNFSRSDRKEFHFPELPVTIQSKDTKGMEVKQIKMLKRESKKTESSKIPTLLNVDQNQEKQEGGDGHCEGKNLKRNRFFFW
Sequence of Tyrosine-protein kinase JAK1 (Homo sapiens) (P23458 whole entry, the tested form may be a part): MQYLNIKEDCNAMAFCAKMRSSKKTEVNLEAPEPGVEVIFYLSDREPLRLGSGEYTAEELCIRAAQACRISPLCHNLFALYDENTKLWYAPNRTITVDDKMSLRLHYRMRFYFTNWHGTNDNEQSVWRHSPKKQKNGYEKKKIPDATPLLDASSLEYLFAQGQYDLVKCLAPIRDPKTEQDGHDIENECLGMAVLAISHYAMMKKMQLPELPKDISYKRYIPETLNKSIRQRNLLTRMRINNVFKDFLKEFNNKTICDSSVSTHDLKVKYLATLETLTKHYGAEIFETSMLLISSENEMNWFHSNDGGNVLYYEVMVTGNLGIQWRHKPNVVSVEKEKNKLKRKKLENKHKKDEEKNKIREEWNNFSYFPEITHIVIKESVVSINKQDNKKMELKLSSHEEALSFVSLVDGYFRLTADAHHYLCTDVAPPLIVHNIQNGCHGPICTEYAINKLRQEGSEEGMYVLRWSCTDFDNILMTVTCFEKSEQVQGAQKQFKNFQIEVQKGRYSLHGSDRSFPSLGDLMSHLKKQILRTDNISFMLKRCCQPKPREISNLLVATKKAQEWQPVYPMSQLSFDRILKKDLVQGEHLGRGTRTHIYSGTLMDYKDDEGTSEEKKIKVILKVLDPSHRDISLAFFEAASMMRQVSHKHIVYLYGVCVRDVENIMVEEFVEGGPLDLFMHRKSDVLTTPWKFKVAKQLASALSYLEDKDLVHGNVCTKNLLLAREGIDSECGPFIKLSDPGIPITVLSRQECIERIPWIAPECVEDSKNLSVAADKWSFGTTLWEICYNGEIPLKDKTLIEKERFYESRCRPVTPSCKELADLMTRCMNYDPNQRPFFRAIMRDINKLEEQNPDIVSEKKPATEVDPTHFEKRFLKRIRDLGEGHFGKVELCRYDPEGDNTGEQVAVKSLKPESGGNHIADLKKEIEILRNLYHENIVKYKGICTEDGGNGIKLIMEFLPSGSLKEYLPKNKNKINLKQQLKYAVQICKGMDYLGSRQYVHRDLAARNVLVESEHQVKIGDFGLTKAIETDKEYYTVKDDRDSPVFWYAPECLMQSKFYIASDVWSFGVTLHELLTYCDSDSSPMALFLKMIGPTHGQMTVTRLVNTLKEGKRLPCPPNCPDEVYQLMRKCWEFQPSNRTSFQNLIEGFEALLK
Sequence of Dual specificity protein kinase CLK1 (Homo sapiens) (P49759 whole entry, looked up): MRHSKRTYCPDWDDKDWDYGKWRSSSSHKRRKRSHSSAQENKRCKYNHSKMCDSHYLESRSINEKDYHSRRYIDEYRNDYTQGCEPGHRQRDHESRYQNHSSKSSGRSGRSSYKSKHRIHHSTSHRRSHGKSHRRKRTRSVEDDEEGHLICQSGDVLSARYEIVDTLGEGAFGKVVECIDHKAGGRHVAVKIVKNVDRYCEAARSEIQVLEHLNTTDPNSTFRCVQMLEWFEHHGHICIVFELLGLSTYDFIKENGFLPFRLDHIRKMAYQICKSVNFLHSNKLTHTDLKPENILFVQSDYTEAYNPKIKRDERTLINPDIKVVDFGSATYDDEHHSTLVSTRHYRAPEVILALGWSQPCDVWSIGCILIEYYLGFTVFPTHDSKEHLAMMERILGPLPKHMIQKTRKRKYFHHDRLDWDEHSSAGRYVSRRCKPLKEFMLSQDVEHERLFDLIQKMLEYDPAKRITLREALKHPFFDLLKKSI
Sequence of Serine/threonine-protein kinase B-raf (Homo sapiens) (P15056 whole entry): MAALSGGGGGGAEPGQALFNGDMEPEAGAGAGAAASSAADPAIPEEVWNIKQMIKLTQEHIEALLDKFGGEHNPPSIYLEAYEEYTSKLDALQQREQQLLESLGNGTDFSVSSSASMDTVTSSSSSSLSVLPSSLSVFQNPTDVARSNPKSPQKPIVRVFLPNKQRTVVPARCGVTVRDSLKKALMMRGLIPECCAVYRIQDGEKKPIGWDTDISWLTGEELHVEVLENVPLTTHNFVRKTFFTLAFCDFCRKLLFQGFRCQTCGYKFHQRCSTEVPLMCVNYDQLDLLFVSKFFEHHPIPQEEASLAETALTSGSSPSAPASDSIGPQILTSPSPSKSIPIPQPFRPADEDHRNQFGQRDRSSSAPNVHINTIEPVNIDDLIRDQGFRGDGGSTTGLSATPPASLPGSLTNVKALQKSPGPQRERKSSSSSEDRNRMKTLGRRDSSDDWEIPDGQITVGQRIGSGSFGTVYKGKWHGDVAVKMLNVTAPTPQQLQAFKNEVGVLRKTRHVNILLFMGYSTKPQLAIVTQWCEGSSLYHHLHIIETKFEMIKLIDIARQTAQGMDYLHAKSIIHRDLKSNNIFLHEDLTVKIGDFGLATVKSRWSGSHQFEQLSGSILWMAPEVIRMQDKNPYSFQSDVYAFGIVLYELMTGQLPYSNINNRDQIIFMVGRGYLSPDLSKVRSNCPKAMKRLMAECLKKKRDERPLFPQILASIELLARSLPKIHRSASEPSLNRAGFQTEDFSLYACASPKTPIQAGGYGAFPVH

With `FC(F)(F)c1ccc(Cl)cc1CN1CCNc2ncc(-c3ccnc(N4CCNCC4)c3)cc21`, the inhibition was below 50% in assay [1]; 70% in assay [2]; 75% in [3]; below 50% in [4]; below 50% in [5]; below 50% in [6]. In addition, the inhibition in assay [7], in assay [8], in [9] and in assay [10] was below 50% throughout.

In the case of `CN1CCN(c2ccc(-c3cnc4c(c3)N(Cc3cc(Cl)ccc3Cl)CCN4)cn2)CC1`, the inhibition in assay [1], in [2], in [3], in assay [4], in [5] and in [6] was below 50% each time. For the same molecule, the inhibition in assay [7], in assay [8], in assay [9] and in assay [10] was below 50% in each case.

Regarding `COC1CCN(C(=O)c2ccc(-c3cnc4c(c3)N(Cc3cc(Cl)ccc3C(F)(F)F)CCN4)cc2)CC1`, the inhibition in [1], in assay [3], in assay [6], in assay [7], in assay [9] and in [10] was below 50% throughout.

On to `O=C(c1ccc(-c2cnc3c(c2)N(Cc2cc(Cl)ccc2C(F)(F)F)CCN3)cc1)N1CCCCC1`, for which the inhibition in [1], in assay [6], in assay [7], in [9] and in assay [10] was below 50% throughout.

In the case of `O=C(O)c1ccc(-c2cnc3c(c2)N(Cc2cc(Cl)ccc2C(F)(F)F)CCN3)cc1`, the inhibition in assay [1], in assay [6], in assay [7], in [9] and in assay [10] was below 50% each time.

Consider `CN1CCN(c2ccc(-c3cnc4c(c3)N(Cc3cc(F)ccc3F)CCN4)cn2)CC1`, for which the inhibition in assay [1] was below 50%; in [2], 70%; in assay [3], below 50%; in assay [4] it was below 50%; in [5] it was below 50%; in assay [6], below 50%. For the same molecule, the inhibition in assay [7], in assay [8], in [9] and in [10] was below 50% each time.

`O=C(c1ccc(-c2cnc3c(c2)N(Cc2cc(Cl)ccc2C(F)(F)F)CCN3)cc1)N1CCC(N2CCCC2)CC1`: the inhibition in assay [1], in assay [3], in [6], in [7], in assay [9] and in assay [10] was below 50% throughout.

In the case of `CN1CCN(c2ccc(-c3cnc4c(c3)N(Cc3c(F)ccc(F)c3Cl)CCN4)cn2)CC1`, the inhibition was below 50% in assay [1]; 92% in [2]; below 50% in assay [3]; below 50% in assay [4]; below 50% in assay [5]; below 50% in [6]. Besides, the inhibition in assay [7], in assay [8], in [9] and in [10] was below 50% each time.

For `CC(=O)N1CCN(c2cc(-c3cnc4c(c3)N(Cc3cc(Cl)ccc3C(F)(F)F)CCN4)ccn2)CC1`, the inhibition in [1], in [2], in [3], in [4], in assay [5] and in assay [6] was below 50% in each case. Also, the inhibition in assay [7], in assay [8], in assay [9] and in [10] was below 50% each time.

Consider `CN1CCN(c2ccc(-c3cnc4c(c3)N(Cc3cc(Cl)ccc3C(F)(F)F)CCN4)cn2)CC1`, for which the inhibition in [1], in [2], in assay [3], in [4], in [5] and in assay [6] was below 50% throughout. The inhibition in assay [7], in [8], in [9] and in assay [10] was below 50% throughout.
